This is an account of results in ChEMBL document CHEMBL4359856, “Strategies to develop selective CB2 receptor agonists from indole carboxamide synthetic cannabinoids” (Eur J Med Chem, 2019).

For assay [1], the target named is T1, Cannabinoid receptor 1 (Homo sapiens, UniProt P21554). Put plainly: Agonist activity at human CB1 receptor expressed in AtT-20 cells measured every 2 secs for 2 mins by FLIPR assay. It is filed as cell-based. Put shortly:
(§1)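 After vehicle subtraction, the change was taken as % of baseline. The final DMSO concentration was ≤0.1%. EC50 came from four-parameter concentration–response fits. Each experiment was run in duplicate, with at least three independent experiments; values are mean ± SEM.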

The target in assay [2] is T1, Cannabinoid receptor 1. The experiment in a line: Agonist activity at human CB1 receptor expressed in AtT-20 cells at 1 uM measured every 2 secs for 2 mins by FLIPR assay relative to control. It is filed as cell-based. Put shortly:
as §1

The target of assay [3] is T2, Cannabinoid receptor 2 (Homo sapiens, UniProt P34972). Put plainly: Agonist activity at human CB2 receptor expressed in AtT-20 cells measured every 2 secs for 2 mins by FLIPR assay. It is filed as cell-based. Put shortly: as §1
T2 sequence (P34972 whole entry): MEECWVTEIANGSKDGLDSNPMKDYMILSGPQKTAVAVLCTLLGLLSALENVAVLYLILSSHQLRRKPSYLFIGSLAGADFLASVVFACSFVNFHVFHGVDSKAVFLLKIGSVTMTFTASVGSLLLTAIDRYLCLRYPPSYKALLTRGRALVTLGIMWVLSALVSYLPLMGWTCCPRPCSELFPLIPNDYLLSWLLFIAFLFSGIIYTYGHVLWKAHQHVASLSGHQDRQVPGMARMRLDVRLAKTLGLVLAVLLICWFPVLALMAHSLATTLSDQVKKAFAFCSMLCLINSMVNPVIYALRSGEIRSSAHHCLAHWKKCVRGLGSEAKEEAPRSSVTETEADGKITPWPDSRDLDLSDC
The target in assay [4] is T2, Cannabinoid receptor 2. The experiment in a line: Agonist activity at human CB2 receptor expressed in AtT-20 cells at 1 uM measured every 2 secs for 2 mins by FLIPR assay relative to control. It is filed as cell-based. Put shortly:
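In AtT-20 cells stably expressing human CB1 or CB2, membrane-potential dye fluorescence (530/565 nm) was recorded at 37 °C. After vehicle subtraction, the change was taken as % of baseline. The final DMSO concentration was ≤0.1%. EC50 came from four-parameter concentration–response fits. […] Each experiment was run in duplicate, with at least three independent experiments; values are mean ± SEM.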

A short description of assay [5]: Selectivity index, ratio of EC50 for human CB1 receptor expressed in AtT-20 cells to EC50 for human CB2 receptor expressed in AtT-20 cells.
In assay [6] the target is T1, Cannabinoid receptor 1. Put plainly: Agonist activity at human CB1 receptor expressed in AtT-20 cells at 10 uM measured every 2 secs for 2 mins by FLIPR assay relative to control. As to conditions: read-out: Activity. It is filed as cell-based.
The target in assay [7] is T2, Cannabinoid receptor 2. The experiment in a line: Agonist activity at human CB2 receptor expressed in AtT-20 cells at 10 uM measured every 2 secs for 2 mins by FLIPR assay relative to control. It is filed as cell-based.

T1 sequence (P21554 whole entry): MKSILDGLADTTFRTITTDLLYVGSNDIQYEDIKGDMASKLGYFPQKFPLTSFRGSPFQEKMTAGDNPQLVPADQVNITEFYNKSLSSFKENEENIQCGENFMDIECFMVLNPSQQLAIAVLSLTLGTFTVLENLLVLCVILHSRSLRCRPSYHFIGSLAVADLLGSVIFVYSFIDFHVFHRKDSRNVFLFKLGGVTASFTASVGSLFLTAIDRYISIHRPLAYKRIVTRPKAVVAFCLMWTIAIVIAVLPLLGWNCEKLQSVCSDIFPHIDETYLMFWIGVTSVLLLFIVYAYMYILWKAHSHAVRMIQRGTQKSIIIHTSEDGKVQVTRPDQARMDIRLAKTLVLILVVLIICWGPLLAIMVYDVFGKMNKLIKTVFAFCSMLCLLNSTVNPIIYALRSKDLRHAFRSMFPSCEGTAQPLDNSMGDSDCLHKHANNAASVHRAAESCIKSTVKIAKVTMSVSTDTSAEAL

In general, EC50 refers to the concentration giving half of the maximal effect. Lower therefore signals a more potent agent. The term Emax denotes the size of the effect at its maximum, as opposed to the concentration needed. In the case of `CCCCCn1cc(C(=O)NC23CC4CC(CC(C4)C2)C3)c2cccnc21`, the figures for the EC50 at Cannabinoid receptor 1 [1] and on Cannabinoid receptor 2 [3] were 152 nM and 43 nM, respectively. The compound also yielded an Emax at 1 µM at Cannabinoid receptor 1 [2] of 75%. This compound gave an Emax at Cannabinoid receptor 2 [4] of 101%. In addition, in assay [5], the “Ratio EC50” value stood at 3.5.

`COC(=O)[C@@H](NC(=O)c1cc2ccccc2n1CCCCCO)C(C)(C)C`: the activity at 10 µM at Cannabinoid receptor 1 [6] is less than 50%. Also, the Activity at Cannabinoid receptor 2 [7] was less than 50%.

Turning to `CCCCCn1c(C(=O)NC(C)(C)c2ccccc2)cc2ccccc21`, the activity at 10 µM at Cannabinoid receptor 1 [6] was less than 50%.

In the case of `CC(C)(NC(=O)c1cc2ccccc2n1CCCCCO)c1ccccc1`, the activity at 10 µM on Cannabinoid receptor 1 [6] was less than 50%. On Cannabinoid receptor 2 [3], this compound yielded an EC50 of 217 nM. This compound gave an Emax on Cannabinoid receptor 2 [4] of 88%.

Take `CCCCCCC(C)(C)c1ccc([C@@H]2C[C@H](O)CC[C@H]2CCCO)c(O)c1`: the maximum response (Emax) on Cannabinoid receptor 2 [4] amounted to 106%.

Consider `CCCCCn1cc(C(=O)NC(C)(C)c2ccccc2)c2cccnc21`, for which the concentration for a half-maximal effect (EC50) on Cannabinoid receptor 1 [1] stood at 35 nM; on Cannabinoid receptor 2 [3], 104 nM. Further, the Emax at 1 µM on Cannabinoid receptor 1 [2] came out at 106%. The compound further came in with an Emax on Cannabinoid receptor 2 [4] of 96%.

Turning to `CCCCCn1cc(C(=O)N[C@H](C(N)=O)C(C)(C)C)c2cccnc21`, the EC50 on Cannabinoid receptor 1 [1] came out at 4 nM; at Cannabinoid receptor 2 [3] it was 5 nM. The compound also displayed an Emax at 1 µM at Cannabinoid receptor 1 [2] of 110%. The compound further came in with a maximal response (Emax) on Cannabinoid receptor 2 [4] of 94%.

As for `CCCCCn1cc(C(=O)N[C@H](C(=O)OC)C(C)(C)C)c2cccnc21`, the results for the EC50 at Cannabinoid receptor 1 [1] and at Cannabinoid receptor 2 [3] were 1.7 nM and 4.3 nM, respectively. Moreover, at Cannabinoid receptor 1 [2], the Emax at 1 µM stood at 103%. Besides, at Cannabinoid receptor 2 [4], the Emax stood at 102%.

`CCCCCn1cc(C(=O)NC23CC4CC(CC(C4)C2)C3)c2ccccc21`: the EC50 on Cannabinoid receptor 1 [1] turned out to be 74 nM; on Cannabinoid receptor 2 [3] it was 96 nM. The same compound displayed a maximal response (Emax) at 1 µM at Cannabinoid receptor 1 [2] of 108%. Further, the Emax on Cannabinoid receptor 2 [4] was found to be 85%.

As to `CCCCCn1cccc2c(C(=O)NC34CC5CC(CC(C5)C3)C4)cnc1-2`, the activity at 10 µM on Cannabinoid receptor 1 [6] was less than 50%. At Cannabinoid receptor 2 [7], this compound yielded an Activity of less than 50%.

As to `CC(C)(C)[C@H](NC(=O)c1cc2ccccc2n1CCCCCO)C(N)=O`, at Cannabinoid receptor 1 [6], the activity at 10 µM is less than 50%.

`CCCCCn1cc(C(=O)N[C@H](C(=O)OC)C(C)C)c2cccnc21`: the EC50 was 56 nM at Cannabinoid receptor 1 [1] and 15 nM at Cannabinoid receptor 2 [3]. At Cannabinoid receptor 1 [2], this compound gave an Emax at 1 µM of 97%. The compound further came in with an Emax on Cannabinoid receptor 2 [4] of 98%.

`COC(=O)[C@@H](NC(=O)c1cc2ccccc2n1CCCCCO)C(C)C`: the activity at 10 µM at Cannabinoid receptor 1 [6] is less than 50%. The Activity at Cannabinoid receptor 2 [7] was less than 50%.

Regarding `O=C(NC12CC3CC(CC(C3)C1)C2)c1cn(CCCCCO)c2ncccc12`, the EC50 on Cannabinoid receptor 1 [1] was greater than 10000 nM; on Cannabinoid receptor 2 [3], 49 nM. Besides, the activity at 10 µM at Cannabinoid receptor 1 [6] was less than 50%. Moreover, on Cannabinoid receptor 2 [4], the Emax came out at 93%.

Take `CC(C)(C)[C@H](NC(=O)c1cn(CCCCCO)c2ncccc12)C(N)=O`: the EC50 at Cannabinoid receptor 1 [1] came out at 491 nM; on Cannabinoid receptor 2 [3] it was 50 nM. Further, on Cannabinoid receptor 1 [2], the Emax at 1 µM turned out to be 98%. At Cannabinoid receptor 2 [4], this compound displayed an Emax of 96%.

Turning to `CCCCCn1c(C(=O)NC23CC4CC(CC(C4)C2)C3)cc2cccnc21`, the activity at 10 µM at Cannabinoid receptor 1 [6] was less than 50%. Further, on Cannabinoid receptor 2 [7], the Activity was less than 50%.

On to `CCCCCn1nc(C(=O)NC23CC4CC(CC(C4)C2)C3)c2cccnc21`, for which the EC50 at Cannabinoid receptor 1 [1] was 824 nM; at Cannabinoid receptor 2 [3], 122 nM. The Emax at 1 µM at Cannabinoid receptor 1 [2] was 97%. On Cannabinoid receptor 2 [4], this compound returned an Emax of 104%. In assay [5], the “Ratio EC50” value is recorded as 7.

In the case of `COC(=O)[C@@H](NC(=O)c1cn(CCCCCO)c2ncccc12)C(C)(C)C`, the values for the EC50 at Cannabinoid receptor 1 [1] and at Cannabinoid receptor 2 [3] were 234 nM and 19 nM, respectively. For the same compound, at Cannabinoid receptor 1 [2], the Emax at 1 µM was 99%. On Cannabinoid receptor 2 [4], this compound showed an Emax of 96%.

For the compound `CCCCCn1c(C(=O)N[C@H](C(=O)OC)C(C)C)cc2ccccc21`, the activity at 10 µM at Cannabinoid receptor 1 [6] was less than 50%. In addition, the 50% effective concentration (EC50) at Cannabinoid receptor 2 [3] was found to be 713 nM. At Cannabinoid receptor 2 [4], this compound came in with an Emax of 74%.

For `CC(C)(NC(=O)c1cn(CCCCCO)c2ncccc12)c1ccccc1`, the EC50 was 466 nM at Cannabinoid receptor 1 [1] and 152 nM at Cannabinoid receptor 2 [3]. At Cannabinoid receptor 1 [2], this compound displayed a maximum response (Emax) at 1 µM of 110%. Further, the Emax on Cannabinoid receptor 2 [4] was determined as 95%.

As to `CCCCCn1c(C(=O)N[C@H](C(N)=O)C(C)(C)C)cc2ccccc21`, the EC50 at Cannabinoid receptor 1 [1] was greater than 10000 nM; at Cannabinoid receptor 2 [3], 189 nM. Also, at Cannabinoid receptor 1 [6], the activity at 10 µM was less than 50%. Moreover, on Cannabinoid receptor 2 [4], the Emax came out at 73%.

As for `CCCCCn1cc(C(=O)N[C@H](C(N)=O)C(C)C)c2cccnc21`, the EC50 on Cannabinoid receptor 1 [1] was determined as 121 nM; at Cannabinoid receptor 2 [3], 58 nM. This compound came in with an Emax at 1 µM at Cannabinoid receptor 1 [2] of 117%. Also, at Cannabinoid receptor 2 [4], the Emax is 103%.

On to `CC(C)(C)[C@H](NC(=O)c1cc2ccccc2n1CCCCC(F)F)C(N)=O`, for which the activity at 10 µM at Cannabinoid receptor 1 [6] was less than 50%. The EC50 on Cannabinoid receptor 2 [3] came out at 5460 nM. The same compound registered an Emax at Cannabinoid receptor 2 [4] of 128%.

In the case of `CC(C)[C@H](NC(=O)c1cc2ccccc2n1CCCCCO)C(N)=O`, the activity at 10 µM on Cannabinoid receptor 1 [6] was less than 50%. The compound also gave an Activity on Cannabinoid receptor 2 [7] of less than 50%.

As for `CCCCCn1c(C(=O)NC23CC4CC(CC(C4)C2)C3)cc2ccccc21`, the activity at 10 µM on Cannabinoid receptor 1 [6] was less than 50%.

For the compound `CCCCCn1c(C(=O)N[C@H](C(=O)OC)C(C)(C)C)cc2ccccc21`, the activity at 10 µM on Cannabinoid receptor 1 [6] was less than 50%.

With `CCCCCn1c(C(=O)N[C@H](C(N)=O)C(C)C)cc2ccccc21`, on Cannabinoid receptor 1 [6], the activity at 10 µM was less than 50%. Moreover, at Cannabinoid receptor 2 [3], the response was half-maximal at 741 nM (EC50). In addition, the Emax at Cannabinoid receptor 2 [4] came out at 74%.
